ChEMBL document CHEMBL4270546, “A novel Anti-Cancer Stem Cells compound optimized from the natural symplostatin 4 scaffold inhibits Wnt/β-catenin signaling pathway” (Eur J Med Chem, 2018)
Activity calls are given as the source filed them. The rule behind the calls is not given here.

Legend:
Homo sapiens [1] = species: Homo sapiens; assay: Inhibition of Wnt/beta-catenin signaling pathway (unknown origin) expressed in human 293T cells assessed as inhibition of TCF/LEF activity up to 100 uM after 48 hrs by luciferase reporter gene assay; type: cell-based
Summary of the method: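 293T cells transfected with a TCF/LEF reporter plasmid were treated with compound at different concentrations for 48 h. Luciferase activity was measured and normalized to Renilla luciferase activity.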

MCF7 = assay: Antiproliferative activity against human MCF7 cells after 48 hrs by MTT assay; type: functional, cell-based; details: MCF7, 48 h
MDA-MB-231 = assay: Antiproliferative activity against human MDA-MB-231 cells after 48 hrs by MTT assay; type: functional, cell-based; details: MDA-MB-231, 48 h
B16-F10 [2] = assay: Antiproliferative activity against mouse B16F10 cells after 48 hrs by MTT assay; type: functional, cell-based; details: B16-F10, 48 h
A549 = assay: Antiproliferative activity against human A549 cells after 48 hrs by MTT assay; type: functional, cell-based; details: A549, 48 h
B16-F10 [3] = assay: Inhibition of colony formation in mouse B16F10 cells at 0.125 to 0.25 uM after 7 days by crystal violet staining based assay; type: functional, cell-based
Summary of the method: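 Clonogenic long-term growth assay: A375 or B16F10 cells grown under continuous compound exposure for 7 days, then colonies quantified; mean ± sd, n = 3, two-way ANOVA.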

A-375 [4] = assay: Induction of apoptosis in human A375 cells assessed as live cells at 2 uM after 48 hrs by Annexin V-FITC/propidium iodide staining based flow cytometry (reference value: 93.6%); type: functional
A-375 [5] = assay: Induction of apoptosis in human A375 cells assessed as early apoptotic cells at 2 uM after 48 hrs by Annexin V-FITC/propidium iodide staining based flow cytometry (reference value: 1.13%); type: functional
A-375 [6] = assay: Induction of apoptosis in human A375 cells assessed as late apoptotic cells at 2 uM after 48 hrs by Annexin V-FITC/propidium iodide staining based flow cytometry (reference value: 2.7%); type: functional
A-375 [7] = assay: Induction of apoptosis in human A375 cells assessed as necrotic cells at 2 uM after 48 hrs by Annexin V-FITC/propidium iodide staining based flow cytometry (reference value: 2.39%); type: functional
B16-F10 [8] = assay: Induction of apoptosis in mouse B16F10 cells assessed as live cells at 1 uM after 48 hrs by Annexin V-FITC/propidium iodide staining based flow cytometry (reference value: 97.6%); type: functional
B16-F10 [9] = assay: Induction of apoptosis in mouse B16F10 cells assessed as early apoptotic cells at 1 uM after 48 hrs by Annexin V-FITC/propidium iodide staining based flow cytometry (reference value: 0.022%); type: functional
B16-F10 [10] = assay: Induction of apoptosis in mouse B16F10 cells assessed as early apoptotic cells at 2 uM after 48 hrs by Annexin V-FITC/propidium iodide staining based flow cytometry (reference value: 0.022%); type: functional
B16-F10 [11] = assay: Induction of apoptosis in mouse B16F10 cells assessed as late apoptotic cells at 2 uM after 48 hrs by Annexin V-FITC/propidium iodide staining based flow cytometry (reference value: 0.303%); type: functional
A-375 [12] = assay: Induction of apoptosis in human A375 cells after 48 hrs by Annexin V-FITC/propidium iodide staining based flow cytometry; type: functional, cell-based
B16-F10 [13] = assay: Induction of apoptosis in mouse B16F10 cells after 48 hrs by Annexin V-FITC/propidium iodide staining based flow cytometry; type: functional, cell-based
B16-F10 [14] = assay: Antimigratory activity against mouse B16F10 cells at 0.25 uM after 24 to 48 hrs by wound healing assay; type: functional, cell-based
Summary of the method: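 Wound-healing scratch assay on cells treated with or without compound (0.25 μM). Images recorded at 0, 24 and 48 h, and migration distance quantified. Mean ± sd, n = 3, two-way ANOVA.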

B16-F10 [15] = assay: Anti-invasive activity against mouse B16F10 cells at 0.25 uM after 24 hrs by matrigel invasion assay; type: functional, cell-based
Summary of the method: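 Cells seeded in the upper chamber of a transwell with a Matrigel-precoated filter, incubated with compound (0.25 μM) for 24 h. Invaded cells imaged and counted against an untreated control. Mean ± sd, n = 3, two-way ANOVA.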

A-375 [16] = assay: Inhibition of tumor sphere formation ability of human A375 cells at 0.25 to 0.5 uM pretreated for 48 hrs followed by cell culture for 7 days; type: functional, cell-based
Summary of the method: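 A375 or B16F10 cells pretreated with or without compound for 48 h, collected and replated on ultra-low attachment surfaces; after 7 days of culture, sphere number and size scored; mean ± sd, n = 3, two-way ANOVA.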

A-375 [17] = assay: Inhibition of ALDH+ subpopulation of human A375 cells assessed as ALDH+ cells at 0.5 after 48 hrs by flow cytometry (reference value: 25.7%); type: functional; design: scale not given: the % may be the effect or the level left
B16-F10 [18] = assay: Inhibition of ALDH+ subpopulation of mouse B16F10 cells assessed as ALDH+ cells at 0.25 after 48 hrs by flow cytometry (reference value: 26.7%); type: functional; design: scale not given: the % may be the effect or the level left
A-375 [19] = assay: Inhibition of CD133+ sub-population of human A375 cells assessed as CD133+ cells at 0.25 after 48 hrs by flow cytometry (reference value: 4.54%); type: functional; design: scale not given: the % may be the effect or the level left
B16-F10 [20] = assay: Inhibition of CD133+ sub-population of mouse B16F10 cells assessed as CD133+ cells at 0.25 after 48 hrs by flow cytometry (reference value: 7.23%); type: functional; design: scale not given: the % may be the effect or the level left
B16-F10 [21] = assay: Inhibition of CD133+ sub-population of mouse B16F10 cells assessed as CD133+ cells at 0.5 after 48 hrs by flow cytometry (reference value: 7.23%); type: functional; design: scale not given: the % may be the effect or the level left
Homo sapiens [22] = species: Homo sapiens; assay: Inhibition of Wnt/beta-catenin signaling pathway in human A375 cells assessed as reduction in STAT3 phosphorylation after 48 hrs by Western blot analysis; type: cell-based
Summary of the method: (§1)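 A375 cells exposed to compound at several concentrations for 48 h; lysates immunoblotted for STAT3, p-STAT3, β-catenin and c-Myc.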

A-375 [23] = assay: Downregulation of beta-catenin protein expression in human A375 cells after 48 hrs by Western blot analysis; type: functional, cell-based
Summary of the method: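 Cells treated with compound at different concentrations for 48 h. Western blot for STAT3, p-STAT3, β-catenin and c-Myc.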

Homo sapiens [24] = species: Homo sapiens; assay: Inhibition of Wnt/beta-catenin signaling pathway in human A375 cells assessed as reduction in c-Myc protein expression after 48 hrs by Western blot analysis; type: cell-based; summary of the method: as §1
Mus musculus = assay: Toxicity in C57BL/6J mouse implanted with mouse B16F10 cells assessed as change in body weight at 15 mg/kg/day, ip measured daily for 24 days; type: organism-based; details: in vivo, 576 h
Summary of the method: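 C57BL/6J mice carrying subcutaneous B16F10 cell grafts; vehicle and treated groups (n = 5) followed for body weight, with tumours dissected and weighed on day 24; mean ± sd, two-way ANOVA.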

A-375 [25] = assay: Induction of apoptosis in human A375 cells assessed as upregulation of Bax expression after 48 hrs by Western blot analysis
B16-F10 [26] = assay: Induction of apoptosis in mouse B16F10 cells assessed as upregulation of Bax expression after 48 hrs by Western blot analysis
B16-F10 [27] = assay: Induction of apoptosis in mouse B16F10 cells assessed as upregulation of p53 expression after 48 hrs by Western blot analysis

For CC[C@H](C)[C@H](NC(=O)OCc1ccccc1)C(=O)N[C@@H](CC(C)C)C(=O)N[C@@H](CC(C)C)C(=O)N[C@@H](C)/C=C/C(=O)N1C(=O)C=C(OC)[C@@H]1C(C)C, the inhibition (Homo sapiens [1]) was “Active”, the IC50 (MCF7) was 2540 nM and the IC50 (MDA-MB-231) was 922 nM. For the same compound, the IC50 (B16-F10 [2]) was 522 nM, the IC50 (A549) was 4660 nM and the inhibition (B16-F10 [3]) was “Active”. For the same compound, the Activity (A-375 [4]) was 79.3%, the Activity (A-375 [5]) was 9.68% and the Activity (A-375 [6]) was 8.11%. For the same compound, the Activity (A-375 [7]) was 2.87%, the Activity (B16-F10 [8]) was 85% and the Activity (B16-F10 [9]) was 8.74%. The Activity (B16-F10 [10]) was 31.8%, the Activity (B16-F10 [11]) was 32.9% and the Activity (A-375 [12]) was “Dose-dependent effect”. The Activity (B16-F10 [13]) was “Dose-dependent effect”, the Activity (B16-F10 [14]) was “Active” and the Activity (B16-F10 [15]) was “Active”. For the same compound, the inhibition (A-375 [16]) was “Active”, the Activity (A-375 [17]) was 8.81% and the Activity (B16-F10 [18]) was 17.6%. The Activity (A-375 [19]) was 1.25%, the Activity (B16-F10 [20]) was 2.31% and the Activity (B16-F10 [21]) was 1.7%. The inhibition (Homo sapiens [22]) was “Dose-dependent effect”, the Activity (A-375 [23]) was “Dose-dependent effect” and the inhibition (Homo sapiens [24]) was “Dose-dependent effect”. For the same compound, the Activity (Mus musculus) was “Non-Toxic”, the Bax upregulation (A-375 [25]) was “Dose-dependent effect” and the Bax upregulation (B16-F10 [26]) was “Dose-dependent effect”. For the same compound, the p53 upregulation (B16-F10 [27]) was “Dose-dependent effect”.
